TAAR1 ag: agonists of human TAAR1 | Q96RJ0 | CHO RD-HGA16 TAAR1, Fluo-8 calcium fluorescence; vehicle wells 0%, saturating PEA agonist 100% | activation, % at 3 µM | 0.99% of 360,000 active;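 active = activation above the mean activation of all test compounds in the run plus 3 SD, cut at about 38% in these data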
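Assay system – CHO-derived RD-HGA16 cells with stable Gα16 and human TAAR1 · Compound dosing – one-point dosing at 3 µM (nominal) · Incubation – 17-24 h seeding, 75 min 37 °C dye, 30 min RT · Measured by – kinetic Fluo-8 calcium fluorescence · Control set – DMSO vehicle as 0%, PEA at EC100 as 100% · Repeats – single well for each compound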
OX1R antag-1: blocks the human orexin 1 receptor. O43613. OX1R-expressing cells, FRET antagonist read-out. inhibition, % at 6.6 µM. 1.8% of 330,000 active; in the data active = inhibition mostly above about 38%, no sharp cut-off; inactive = mostly below about 40%;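 also: 0% = agonist challenge alone and 100% = reference antagonist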
Target sequence (O43613 whole entry, looked up): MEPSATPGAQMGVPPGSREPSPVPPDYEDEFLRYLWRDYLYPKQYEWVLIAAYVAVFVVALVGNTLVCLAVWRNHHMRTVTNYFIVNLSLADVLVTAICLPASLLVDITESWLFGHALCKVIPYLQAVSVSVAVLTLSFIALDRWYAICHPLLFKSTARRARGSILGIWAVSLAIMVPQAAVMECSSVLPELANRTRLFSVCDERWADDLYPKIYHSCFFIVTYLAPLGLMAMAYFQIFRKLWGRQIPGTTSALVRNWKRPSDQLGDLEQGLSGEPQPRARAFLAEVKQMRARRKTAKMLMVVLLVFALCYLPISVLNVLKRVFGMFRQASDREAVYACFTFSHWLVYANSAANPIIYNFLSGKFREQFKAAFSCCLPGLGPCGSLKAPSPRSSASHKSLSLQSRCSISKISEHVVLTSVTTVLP
OX1R antag-2: antagonists of human orexin 1 receptor | CHO/OX1R cells, Fluo-8 calcium fluorescence, orexin A | inhibition, % at 5 µM | 0.43% of 330,000 active;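 active = inhibition above its plate's threshold, mean inhibition of all tested compounds on the plate plus 3 SD, cut at about 37% in these data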;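 also: 0% = orexin A challenge wells and 100% = SB-334867-A antagonist wells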
TAAR1 antagonist: human TAAR1 antagonism | Q96RJ0 | CHO RD-HGA16 TAAR1, Fluo-8 calcium fluorescence, antagonist | inhibition, % at 3 µM | 1.5% of 360,000 active;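 active = inhibition above a per-plate cutoff, the mean inhibition of test compounds on that plate plus 3 SD, cut at about 49% in these data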;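 also: 0% = DMSO plus EC80 beta-PEA response and 100% = DMSO alone without agonist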
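Test system – hTAAR1-expressing CHO RD-HGA16 cells, Gα16-coupled · Reagent – β-PEA at EC80 concentration, post-compound challenge · Compound dosing – 3 µM, single point · Timing – 140 s kinetic read after compound, 140 s after agonist · Detection – Fluo-8 intracellular calcium dye fluorescence, real-time kinetic reads · Control set – DMSO and EC80 PEA controls · Repeats – n of 1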
GPR7 antagonist: blocks human GPR7 receptor signaling. 1.1% of 290,000 active. inhibition, % at 4.4 µM. P48145. GPR7-expressing cells, fluorescence antagonist assay; in the data active = inhibition above about 16%, passing the limit was not always enough;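 also: cells stimulated with the agonist NPW; 0% = agonist with vehicle and 100% = vehicle without agonist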
CHO parental Ca: signal in parental CHO cells, OX1R antagonist counter-screen; parental CHO-K1, ATP-induced calcium, Fluo-8 fluorescence; AID 463079; 0.63% of 330,000 active; inhibition, % at 5.6 µM;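 active = inhibition above that plate's mean sample inhibition plus 3 SD, cut at about 26% in these data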;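 also: 0% = ATP-challenged DMSO wells and 100% = DMSO wells without ATP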
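material = parental CHO cells | also added = ATP as calcium-mobilizing challenge | dosing = single point at 5.6 µM | detection = intracellular calcium via Fluo-8 no-wash fluorescent dye | read-out = % inhibition | benchmarks = low control ATP plus DMSO, high control DMSO only | repeats = one well per compound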
TAAR1 ag conf: human TAAR1 agonism, confirmed; shares compounds with TAAR1 ag; CHO RD-HGA16 TAAR1, Fluo-8 calcium fluorescence; scaled: DMSO 0%, maximal phenethylamine 100%; activation, % at 3 µM; 82% of 2,400 active;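 active = activation above a cutoff set at the run's mean compound activation plus 3 SD, cut at about 39% in these data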
Ga16 nonsel ag: nonselective agonism, TAAR1 counter-screen | CHO-Ga16 parental, Fluo-8 calcium fluorescence; normalized to maximal ATP response, DMSO zero | 50% of 2,400 active | shares compounds with TAAR1 ag | activation, % at 3 µM;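 active = activation above the run cutoff, the mean activation over all tested wells plus 3 SD, cut at about 12% in these data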;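 also: 0% = DMSO wells and 100% = maximal ATP response on the peak over basal ratio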
TAAR1 desensitize: TAAR1 response desensitization, agonist counter-screen; shares compounds with TAAR1 ag; CHO RD-HGA16 hTAAR1, Fluo-8 calcium, beta-PEA response inhibition; inhibition, % at 3 µM; 46% of 2,400 active; AID 651951;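 active = inhibition above the run cutoff, the mean inhibition of all test compounds plus 3 SD, cut at about 49% in these data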;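 also: beta-PEA stimulus applied at its EC80; loss of beta-PEA calcium signal after compound pretreatment read as receptor desensitization; 0% = DMSO with beta-PEA at EC80 and 100% = DMSO alone without agonist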
Ga16 antag count: nonselective Ga16 antagonism, counter-screen. CHO-Ga16 ATP-induced calcium, Fluo-8 fluorescence. shares compounds with TAAR1 ag. 39% of 2,400 active. inhibition, % at 3 µM. AID 651952;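 active = inhibition above the plate's mean compound inhibition plus 3 SD, computed per plate, cut at about 22% in these data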;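 also: 0% = EC80 ATP with DMSO and 100% = DMSO wells without ATP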
The depositor's hits bear a star; . = no result shown. Hits are enriched below; roughly 4.6% of the tested compounds scored in any of these assays.

SMILES	TAAR1 ag	OX1R antag-1	OX1R antag-2	TAAR1 antagonist	GPR7 antagonist	CHO parental Ca	TAAR1 ag conf	Ga16 nonsel ag	TAAR1 desensitize	Ga16 antag count
Cc1ccc(C)c(NC(=S)N(C)CCc2ccccn2)c1	45*	0	2	-9	-8	-5	39*	0	-2	-1
COc1ccc(C(=O)NCCS(=O)(=O)NCCc2ccccc2)cc1	48*	6	-14	16	.	-25	72*	2	33	6
O=C(NCc1ccco1)C1CCCN1C(=O)Nc1ccc(Cl)cc1 (centres undefined)	5	1	-18	-7	-10	-12	.	.	.	.
CC(=O)N1N=C(c2cccc([N+](=O)[O-])c2)OC1(C)c1cccs1 (centres undefined)	58*	2	-27	54*	4	-19	0	0	0	8
O=C(NCc1ccco1)c1ccc(Cl)c(S(=O)(=O)Nc2ccccc2)c1	6	28	-29	2	-9	-20	.	.	.	.
Cn1c(=O)n(C)c2cc(S(=O)(=O)NCCc3ccccc3)ccc21	36	43	-15	3	2	-7	.	.	.	.
Cc1noc(C)c1NC(=O)Nc1ccc2c(c1)C(=O)N([C@H](C)CO)C[C@H](C)[C@@H](CN(C)S(=O)(=O)c1cccs1)O2	0	5	3	4	.	10	.	.	.	.
Cc1nc(Nc2ccccc2)sc1-c1ccccc1	-1	35	-25	-8	-15	-14	.	.	.	.
COc1ccc(CCNC(=O)CCN2C(=O)c3ccccc3C2=O)cc1OC	.	21	-20	.	-15	-17	.	.	.	.
CCOC(=O)c1c(NC(=O)C2C3CCC(O3)C2C(=O)O)sc2c1CCCC2 (centres undefined)	-1	18	-19	5	-8	-6	.	.	.	.
C#CCNC(=O)C1=C[C@H](c2ccc3c(c2)OCO3)C[C@H](OCCCCO)O1	7	15	-11	-10	.	-9	.	.	.	.
FC(F)(F)c1cc(CCN2CCNC[C@H]2Cc2cccc3ccccc23)cc(C(F)(F)F)c1	84*	12	-4	95*	.	28	51*	28*	40	40*
COc1cc(C(C)=O)ccc1OCC(O)CNCC(O)c1ccccc1 (centres undefined)	91*	-3	-27	36	0	-18	98*	3	74*	0
O=C(CCc1nnc2ccc(N3CCCC3)nn12)Nc1ccc(F)c(F)c1	5	9	-11	-13	0	-7	.	.	.	.
Cc1nc2c(C(=O)NCCc3ccccc3Cl)c[nH]n2c(=O)c1Cl	84*	10	-16	61*	2	-4	80*	14*	83*	5
CN(C)C=Nc1c(Br)cc(Br)c2nonc12	87*	43	58*	78*	-10	64*	48*	73*	56*	66*
Cc1ccccc1-n1c(=O)cc(N2CCc3ccccc3C2)[nH]c1=O	92*	-1	-12	54*	-3	-8	97*	3	80*	7
CCN(CCNCC(O)COc1ccccc1C(C)C)c1cccc(C)c1 (centres undefined)	73*	-13	-5	43	8	31*	79*	20*	58*	39*
CCOc1ccc(Nc2nc3ccccc3n3cnnc23)cc1	-3	29	-11	-13	-23	-22	.	.	.	.
O=C(NC(c1ccccc1)c1ccccc1)C1CCCC1	4	7	-21	-11	-2	-9	.	.	.	.
COc1cc(NCCCC(C)N)c2ncccc2c1 (centres undefined)	8	.	.	2	-2	.	.	.	.	.
